High-throughput results (PubChem)
Mac1 fbg inh = CD11b/CD18-fibrinogen binding inhibition | P05107+P11215 | K562 CD11b/CD18 adhesion to fibrinogen, ATPlite luminescence; Mn2+ added to activate the integrin | inhibition, % at 10 µM | actives 0.54% (n = 93,000);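 active = primary inhibition of 50% or more at 10 µM, then 40% or more on retest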
Smad3 inh = Smad3 (human) transcription factor binding inhibition | TR-FRET Smad3/Dy647-FoxH1 peptide binding, europium anti-His | actives 0.29% (n = 88,000) | P84022 | inhibition, % at 25 µM | AID 630;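 active = compounds that reduce the energy-transfer binding signal between the protein and its labelled peptide by more than half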;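 also: 0% = Smad3 plus labelled peptide maximal FRET and 100% = peptide-only background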
EphB4 antag = antagonists of human EphB4-ephrin-B2 interaction. inhibition, % at 7 µM. actives 0.15% (n = 97,000). EphB4 LBD / TNYL-RAW-Alexa532 peptide, fluorescence polarization. P54760;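 active = inhibition above the screen-wide mean inhibition plus 3 SD, cut at about 15% in these data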;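 also: 0% = DMSO wells and 100% = excess unlabeled TNYL-RAW peptide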
Rev-RRE block = disrupts HIV-1 Rev binding to RRE RNA | P05866 | inhibition, % at 8 µM | Rev peptide-RRE RNA binding, FRET | actives 0.79% (n = 97,000);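 active = inhibition above the screen-wide mean plus 3 SD, cut at about 35% in these data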;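 also: 0% = median DMSO wells and 100% = median Neomycin B control wells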
Target sequence (P05866 whole entry, looked up): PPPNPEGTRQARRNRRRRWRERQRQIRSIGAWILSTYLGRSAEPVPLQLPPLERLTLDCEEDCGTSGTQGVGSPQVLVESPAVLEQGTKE
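Test system: Cy5-tagged RRE RNA duplex with fluorescein-tagged Rev peptide | Read-out: % inhibition of FRET ratio versus controls | Probe or stimulus: Labelled Rev peptide | Incubation: 5 min RNA-compound premix plus 15 min binding step, 25 °C | Technique: FRET fluorescence readout | Benchmarks: DMSO low control, neomycin B high control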
Phagocyt inh = macrophage phagocytosis inhibition; J774A.1 macrophage IgG-bead phagocytosis, imaging; inhibition, % at 5 µM; actives 0.07% (n = 110,000);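 active = inhibition above the mean of the plate negative controls plus 5 SD, cut at about 13% in these data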;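 also: phagocytic index as fraction of beads internalized from green versus red external bead signal; plate controls were DMSO negative control for no effect and cytochalasin-D positive control for full effect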
Mac1 fbg enh = increases human CD11b/CD18 adhesion to fibrinogen. P05107+P11215. K562 CD11b/CD18 adhesion to fibrinogen, ATPlite luminescence. activation, % at 10 µM. actives 0.07% (n = 93,000);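 active = 10 µM primary screen giving 50% or more activity, confirmed by 40% or more on retest at that dose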
* hit, by the source's call; / = not tested or not shown; [ ] = dose if it differs, or a comment. Hits are enriched below; roughly 1.3% of the tested compounds scored in any of these assays.

SMILES | Mac1 fbg inh | Smad3 inh | EphB4 antag | Rev-RRE block | Phagocyt inh | Mac1 fbg enh
Cc1ccc(C2SCC(=O)N2Cc2cn3ccsc3n2)o1 (centres undefined) | 3 | 64*[fluorescence artefact?] | 9 | 2 | 0 | 0
COC(=O)CC[C@@H](C)[C@H]1CC[C@H]2[C@@H]3CC[C@H]4C[C@@H]5CC[C@@]4(C)[C@]3(O5)[C@H](Br)[C@@H](Br)[C@]12C | / | -10 | / | / | / | /
O=c1c(/C=N/Nc2ccccc2)c(Sc2nnnn2-c2ccccc2)nc2ccccn12 | -3 | / | -1 | 73*[fluorescence artefact?] | -1 | 56
OCCN(CO)CO | / | -7 | / | / | / | /
O=S(=O)(Nc1ccc2nc(-c3ccc(Br)o3)[nH]c2c1)c1ccccc1 | / | 4 | -8 | 6 | / | /
O=C1[C@H]2[C@@H]3c4ccccc4[C@H]([C@H]2C(=O)N1c1ccc(OCc2ccccc2)cc1)[n+]1ccccc13 | / | 0 | / | / | / | /
CCOc1cccc(C2C(C(=O)c3ccc(C)o3)=C(O)C(=O)N2c2nccs2)c1 (centres undefined) | 10 | 4 | 2 | 74* | -3 | -3
O=C(O)c1cccc(N=Nc2c(S(=O)(=O)O)ccc3c2C(=O)c2ccccc2C3=O)c1O | / | -6 | / | / | / | /
CC1CCCCN1C(=O)Cn1nnc(-c2cccnc2)n1 (centres undefined) | / | 5 | 2 | 38* | / | /
COc1ccc(OC)c(C2C3CN(C(C)C)CC=C3C(C#N)=C(N)C2(C#N)C#N)c1 (centres undefined) | 14 | -3 | 4 | 82* | -2 | -2
CC(=O)Nc1cccc2c1C(=O)N(c1cccc(C)c1)C2=O | / | -2 | 6 | 2 | / | /
O=C(Nc1ccc(Cn2cccn2)cc1)c1ccc(COc2ccc(Br)cc2)cc1 | -5 | / | 0 | 8 | / | 52*
O=CN1CCN(C[C@H](O)CN2CCCCC2)CC1 | / | 8 | / | / | / | /
CC(=Nc1ccc(C)cc1)c1sc2ccccc2c1O | 19 | -1 | 9 | 44* | -1 | 1
Cn1c(C(=O)N2CCN(c3ccc(Cl)cc3)CC2)cc2c(=O)n(C)c3ccccc3c21 | / | 1 | / | / | / | /
Cc1cc(C)c(S(=O)(=O)NCc2ccncc2)c(C)c1 | 83* | 4 | 2 | 7 | 4 | -9
CCOC(=O)c1ccc(N2Cc3ccccc3C2)cc1O | 3 | 2 | 4 | 10 | -2 | 68*
C=CCNc1ncnc2c1[nH]c1ccccc12 | 29 | -1 | -6 | 3 | 1 | -9
COc1ccc(OC)c(/C=c2\sc3nc(-c4cccs4)nn3c2=O)c1 | 10 | -5 | -10 | 57* | 0 | 13
O=C(CSc1nnc(Cn2nnc3ccccc32)o1)N(Cc1ccc(F)cc1)c1ccccc1 | 102* | 8 | -3 | 9 | -2 | -11
CCOC(=O)N1CCC(NC(=O)C2CCN(S(=O)(=O)c3c(C)noc3C)CC2)CC1 | 4 | 4 | 3 | 4 | 2 | -2
COc1ccc(C2C(C(=O)c3cccs3)=C(O)C(=O)N2c2nnc(C)s2)cc1OC (centres undefined) | 5 | 7 | -10 | 107*[fluorescence artefact?] | / | 0
COc1ccc(C(=O)Nc2ccc(C)cn2)c(OC)c1 | 76* | -3 | 6 | 12 | -2 | -8
c1ccc2c(c1)c1ccccc1n2Cn1c2ccccc2c2ccccc21 | / | -18 | / | / | / | /
CCN(CC)C(=O)c1sc2nc(-c3cccs3)cc(-c3cccs3)c2c1N | / | -3 | / | / | / | /
SMILES | Mac1 fbg inh | Smad3 inh | EphB4 antag | Rev-RRE block | Phagocyt inh | Mac1 fbg enh
CCOC(=O)N1CCC(NC(=O)C2CCN(S(=O)(=O)c3cccs3)CC2)CC1 | -21 | 5 | -1 | 4 | 44* | -1
COC(=O)c1c(-c2ccc(Br)cc2)csc1NC(=O)Cc1ccc(OC)c(OC)c1 | 2 | / | 7 | 2 | / | -1
O=C(O)[C@H]([C@H]1NCCS1)N1C(=O)c2ccccc2C1=O | / | 1 | / | / | / | /
Cn1c(N)nc2c(nc(OCc3ccccc3)n2[C@H]2O[C@H](CO)[C@@H](O)[C@@H]2O)c1=O | / | 74* | / | / | / | /
CCNC(=S)N/N=C/c1sc(N2CCCCC2)nc1-c1cccs1 | / | / | / | / | 1 | /
C=CCn1c(NC(=O)c2ccccc2Cl)c(C#N)c2nc3ccccc3nc21 | 97* | 34 | -2 | 20 | -1 | -8
COc1ccccc1N=c1sc2ccccc2n1C | 7 | / | 4 | 1 | 0 | -3
c1ccc(Nc2ccc3c4c(cccc24)CC3)cc1 | / | 13 | -5 | 9 | / | /
Cc1oc(C)c2c(=O)ccc3c(c12)OC(N)=C(C#N)C3c1ccccc1Cl (centres undefined) | 0 | / | 1 | 97*[fluorescence artefact?] | 2 | -7
